Data published in article PMC9545559 (International Journal of Cancer, 2022).

Key:
Assay type in all cases: in vivo, human
[1] = system: patients with untreated locally advanced or metastatic PDAC; assay: Phase I 3 + 3 dose escalation; settings: Level III: ivaltinostat 312.5 mg/m^2 + gemcitabine + erlotinib; four patients
Method in brief: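 3 + 3 escalation: ivaltinostat IV from 187.5 to 250 or 312.5 mg/m2, plus gemcitabine 1000 mg/m2 IV on days 1, 8, 15 and erlotinib 100 mg/day orally in 28-day cycles. DLT graded by NCI CTC v4.0: grade 4 neutropenia ≥6 days, grade 3/4 thrombocytopenia with bleeding, grade 3 neutropenia with fever >38.5°C, or drug-related nonhematologic grade 3/4 toxicity. MTD: ≤1 DLT per six-patient cohort.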

[2] = Pharmacokinetic analysis of ivaltinostat in the phase I study; settings: first day after single administration, mean
[3] = system: patients with untreated locally advanced or metastatic PDAC; assay: Phase II safety and adverse events; settings: for patients with dose reduced due to occurrence of AEs: n = 24, combination ivaltinostat + gemcitabine + erlotinib; for Anemia, Number of patients (%) / Anorexia, Number of patients (%) / Fatigue, Number of patients (%) / Febrile neutropenia, Number of patients (%) / Neutropenia, Number of patients (%) / Pneumonia, Number of patients (%) / Thrombocytopenia, Number of patients (%): treatment-related
Method in brief: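 Patients on ivaltinostat 250 mg/m2 IV with gemcitabine 1000 mg/m2 IV (days 1, 8, 15) and erlotinib 100 mg/day orally, 28-day cycles. Vital signs, AEs, ADRs, serious AEs, ECG and clinical laboratory tests checked on days 1, 8 and 15 of each cycle. AEs graded by NCI CTCAE v4.0. Safety set: all patients given ≥1 dose.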

[4] = 24 subjects, ivaltinostat + gemcitabine + erlotinib

CN(C)CCCNC(=O)/C(=C/CCCCC(=O)NO)COc1cccc2ccccc12 [ivaltinostat]
dose-limiting toxicity (DLT) [1]: A DLT, febrile neutropenia grade 3
Cmax ([2]; 187.5 mg/m^2 iv, n=3): 9553 ng/mL
Terminal half-life ([2]; 187.5 mg/m^2 iv, n=3): 7.3 h
Cmax ([2]; 250 mg/m^2 iv, n=3): 8062 ng/mL
Terminal half-life ([2]; 250 mg/m^2 iv, n=3): 5.7 h
Cmax ([2]; 312.5 mg/m^2 iv, n=4): 12 782 ng/mL
Terminal half-life ([2]; 312.5 mg/m^2 iv, n=4): 6.6 h
drop-out of the study due to intolerable AEs [3]: no cases
subjects with ADRs of grade 3 or 4 severity ([3]; 15 of 24 subjects): 62.5%
ADR: decreased appetite ([3]; 24 subjects): 11 events
ADR: decreased platelet count ([3]; 24 subjects): 15 events
ADR: nausea ([3]; 24 subjects): 10 events
ADR: rash ([3]; 24 subjects): 11 events
ADR: vomiting ([3]; 24 subjects): 10 events
ADRs with grade 3 or 4 severity ([3]; 24 subjects): 26 events
grade 5 (death) events ([3]; 24 subjects): no grade 5 (death) events
AEs reported [3, 4]: 218 events
adverse drug reactions (ADRs) [3, 4]: 114 events
patients with dose reduced due to occurrence of AEs [3]: 12.5%
treatment-related grade 3 or 4 anemia ([3]; n = 24, text): 16.7%
treatment-related grade 3 or 4 neutropenia ([3]; n = 24, text): 33.3%
treatment-related grade 3 or 4 thrombocytopenia ([3]; n = 24, text): 29.2%
Anemia, Number of patients (%) ([3]; Grade 3 (n = 24)): 4 (16.7) patients (%)
Anorexia, Number of patients (%) ([3]; Grade 3 (n = 24)): 2 (8.3) patients (%)
Fatigue, Number of patients (%) ([3]; Grade 3 (n = 24)): 2 (8.3) patients (%)
Febrile neutropenia, Number of patients (%) ([3]; Grade 3 (n = 24)): 2 (8.3) patients (%)
Neutropenia, Number of patients (%) ([3]; Grade 3 (n = 24)): 3 (12.5) patients (%)
Pneumonia, Number of patients (%) ([3]; Grade 3 (n = 24)): 0 patients (%)
Thrombocytopenia, Number of patients (%) ([3]; Grade 3 (n = 24)): 4 (16.7) patients (%)
Anemia, Number of patients (%) ([3]; Grade 4 (n = 24)): 0 patients (%)
Anorexia, Number of patients (%) ([3]; Grade 4 (n = 24)): 0 patients (%)
Fatigue, Number of patients (%) ([3]; Grade 4 (n = 24)): 0 patients (%)
Febrile neutropenia, Number of patients (%) ([3]; Grade 4 (n = 24)): 0 patients (%)
Neutropenia, Number of patients (%) ([3]; Grade 4 (n = 24)): 5 (20.8) patients (%)
Pneumonia, Number of patients (%) ([3]; Grade 4 (n = 24)): 1 (4.2) patients (%)
Thrombocytopenia, Number of patients (%) ([3]; Grade 4 (n = 24)): 3 (12.5) patients (%)
Anemia, Number of patients (%) ([3]; Total grade 3 and 4 (n = 24)): 4 (16.7) patients (%)
Anorexia, Number of patients (%) ([3]; Total grade 3 and 4 (n = 24)): 2 (8.3) patients (%)
Fatigue, Number of patients (%) ([3]; Total grade 3 and 4 (n = 24)): 2 (8.3) patients (%)
Febrile neutropenia, Number of patients (%) ([3]; Total grade 3 and 4 (n = 24)): 2 (8.3) patients (%)
Neutropenia, Number of patients (%) ([3]; Total grade 3 and 4 (n = 24)): 8 (33.3) patients (%)
Pneumonia, Number of patients (%) ([3]; Total grade 3 and 4 (n = 24)): 1 (4.2) patients (%)
Thrombocytopenia, Number of patients (%) ([3]; Total grade 3 and 4 (n = 24)): 7 (29.2) patients (%)

Nc1ccn([C@@H]2O[C@H](CO)[C@@H](O)C2(F)F)c(=O)n1 [gemcitabine, reference compound]
patients with dose reduced due to occurrence of AEs [3]: 12.5%

C#Cc1cccc(Nc2ncnc3cc(OCCOC)c(OCCOC)cc23)c1 [erlotinib, reference compound]
patients with dose reduced due to occurrence of AEs [3]: no patient received a reduced dose
